Results reported in ChEMBL document CHEMBL4689842, “EUbOPEN Chemogenomics Library wave 1” (2021).

Test system: HEK-293T
Test: Multiplex assay against HEK293T;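 for Population Tubulin-Different-Phenotype (%): share of the cells with healthy nuclei that show this phenotype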
Format: toxicity, cell-based
Conditions: human
Method in brief: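 Phenotypes for tubulin, mitochondrial mass and membrane permeability are expressed as per cents of healthy-nucleus cells. Cells were stained live at seeding with Hoechst33342, BioTracker Green Microtubule Cytoskeleton Dye, MitoTracker Red and Annexin V Alexa Fluor 680, then imaged after compound addition on a CQ1 microscope at 37°C and 5% CO2. Machine-learning gating in CellPathfinder separated Hoechst high-intensity objects from normal cells, divided normal cells by nuclear state (healthy, pyknosed, fragmented) and divided pyknosed cells into mitotic or apoptotic.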

[1] = 12 h, 1 µM, compound concentration 1 uM, replicate 1
[2] = 12 h, 1 µM, compound concentration 1 uM, replicate 2
[3] = 12 h, 10 µM, compound concentration 10 uM, replicate 1
[4] = 12 h, 10 µM, compound concentration 10 uM, replicate 2
[5] = 24 h, 1 µM, compound concentration 1 uM, replicate 1
[6] = 24 h, 1 µM, compound concentration 1 uM, replicate 2
[7] = 24 h, 10 µM, compound concentration 10 uM, replicate 1
[8] = 24 h, 10 µM, compound concentration 10 uM, replicate 2
[9] = 48 h, 1 µM, compound concentration 1 uM, replicate 1
[10] = 48 h, 1 µM, compound concentration 1 uM, replicate 2
[11] = 48 h, 10 µM, compound concentration 10 uM, replicate 1
[12] = 48 h, 10 µM, compound concentration 10 uM, replicate 2

Cl.N#Cc1ccc2[nH]cc(CCCCN3CCN(c4ccc5oc(C(N)=O)cc5c4)CC3)c2c1 [VILAZODONE HYDROCHLORIDE]
Population Apoptotic (%) [1]: 53%
Population Healthy Nuclei (%) [1]: 49%
Population Hoechst High Intensity Objects (%) [1]: 9%
Population Membrane Permeable-Phenotype (%) [1]: 1%
Population Mitochondria Different-Phenotype (%) [1]: 93%
Population Mitotic Cells (%) [1]: 46%
Population Normal (%) [1]: 90%
Population Pyknosed Nuclei (%) [1]: 44%
Population Tubulin-Different-Phenotype (%) [1]: 78%
Total Cell Count [1]: 364
Population Apoptotic (%) [2]: 20%
Population Fragmented Nuclei (%) [2]: 6%
Population Healthy Nuclei (%) [2]: 32%
Population Hoechst High Intensity Objects (%) [2]: 3%
Population Membrane Permeable-Phenotype (%) [2]: 6%
Population Mitochondria Different-Phenotype (%) [2]: 67%
Population Mitotic Cells (%) [2]: 79%
Population Normal (%) [2]: 96%
Population Pyknosed Nuclei (%) [2]: 61%
Population Tubulin-Different-Phenotype (%) [2]: 69%
Total Cell Count [2]: 138
Population Apoptotic (%) [3]: 93%
Population Healthy Nuclei (%) [3]: 8%
Population Hoechst High Intensity Objects (%) [3]: 25%
Population Membrane Permeable-Phenotype (%) [3]: 0%
Population Mitochondria Different-Phenotype (%) [3]: 100%
Population Mitotic Cells (%) [3]: 6%
Population Normal (%) [3]: 74%
Population Pyknosed Nuclei (%) [3]: 78%
Population Tubulin-Different-Phenotype (%) [3]: 92%
Total Cell Count [3]: 198
Population Apoptotic (%) [4]: 82%
Population Fragmented Nuclei (%) [4]: 12%
Population Healthy Nuclei (%) [4]: 16%
Population Hoechst High Intensity Objects (%) [4]: 23%
Population Membrane Permeable-Phenotype (%) [4]: 23%
Population Mitochondria Different-Phenotype (%) [4]: 84%
Population Mitotic Cells (%) [4]: 17%
Population Normal (%) [4]: 76%
Population Pyknosed Nuclei (%) [4]: 70%
Population Tubulin-Different-Phenotype (%) [4]: 96%
Total Cell Count [4]: 199
Population Apoptotic (%) [5]: 52%
Population Fragmented Nuclei (%) [5]: 6%
Population Healthy Nuclei (%) [5]: 58%
Population Hoechst High Intensity Objects (%) [5]: 6%
Population Membrane Permeable-Phenotype (%) [5]: 3%
Population Mitochondria Different-Phenotype (%) [5]: 87%
Population Mitotic Cells (%) [5]: 47%
Population Normal (%) [5]: 93%
Population Pyknosed Nuclei (%) [5]: 34%
Population Tubulin-Different-Phenotype (%) [5]: 71%
Total Cell Count [5]: 412
Population Apoptotic (%) [6]: 32%
Population Fragmented Nuclei (%) [6]: 5%
Population Healthy Nuclei (%) [6]: 43%
Population Hoechst High Intensity Objects (%) [6]: 5%
Population Membrane Permeable-Phenotype (%) [6]: 2%
Population Mitochondria Different-Phenotype (%) [6]: 60%
Population Mitotic Cells (%) [6]: 67%
Population Normal (%) [6]: 94%
Population Pyknosed Nuclei (%) [6]: 50%
Population Tubulin-Different-Phenotype (%) [6]: 58%
Total Cell Count [6]: 165
Population Apoptotic (%) [7]: 98%
Population Fragmented Nuclei (%) [7]: 19%
Population Healthy Nuclei (%) [7]: 5%
Population Hoechst High Intensity Objects (%) [7]: 21%
Population Membrane Permeable-Phenotype (%) [7]: 0%
Population Mitochondria Different-Phenotype (%) [7]: 100%
Population Mitotic Cells (%) [7]: 1%
Population Normal (%) [7]: 78%
Population Pyknosed Nuclei (%) [7]: 74%
Population Tubulin-Different-Phenotype (%) [7]: 100%
Total Cell Count [7]: 215
Population Apoptotic (%) [8]: 92%
Population Fragmented Nuclei (%) [8]: 10%
Population Healthy Nuclei (%) [8]: 12%
Population Hoechst High Intensity Objects (%) [8]: 25%
Population Membrane Permeable-Phenotype (%) [8]: 11%
Population Mitochondria Different-Phenotype (%) [8]: 94%
Population Mitotic Cells (%) [8]: 7%
Population Normal (%) [8]: 74%
Population Pyknosed Nuclei (%) [8]: 76%
Population Tubulin-Different-Phenotype (%) [8]: 94%
Total Cell Count [8]: 186
Population Apoptotic (%) [9]: 32%
Population Healthy Nuclei (%) [9]: 75%
Population Hoechst High Intensity Objects (%) [9]: 7%
Population Membrane Permeable-Phenotype (%) [9]: 2%
Population Mitochondria Different-Phenotype (%) [9]: 51%
Population Mitotic Cells (%) [9]: 67%
Population Normal (%) [9]: 92%
Population Pyknosed Nuclei (%) [9]: 15%
Population Tubulin-Different-Phenotype (%) [9]: 57%
Total Cell Count [9]: 639
Population Apoptotic (%) [10]: 33%
Population Fragmented Nuclei (%) [10]: 9%
Population Healthy Nuclei (%) [10]: 68%
Population Hoechst High Intensity Objects (%) [10]: 4%
Population Membrane Permeable-Phenotype (%) [10]: 6%
Population Mitochondria Different-Phenotype (%) [10]: 32%
Population Mitotic Cells (%) [10]: 66%
Population Normal (%) [10]: 95%
Population Pyknosed Nuclei (%) [10]: 22%
Population Tubulin-Different-Phenotype (%) [10]: 51%
Total Cell Count [10]: 263
Population Apoptotic (%) [11]: 94%
Population Fragmented Nuclei (%) [11]: 27%
Population Healthy Nuclei (%) [11]: 0%
Population Hoechst High Intensity Objects (%) [11]: 16%
Population Membrane Permeable-Phenotype (%) [11]: 0%
Population Mitochondria Different-Phenotype (%) [11]: 100%
Population Mitotic Cells (%) [11]: 5%
Population Normal (%) [11]: 83%
Population Pyknosed Nuclei (%) [11]: 72%
Population Tubulin-Different-Phenotype (%) [11]: 0%
Total Cell Count [11]: 248
Population Apoptotic (%) [12]: 95%
Population Fragmented Nuclei (%) [12]: 13%
Population Healthy Nuclei (%) [12]: 12%
Population Hoechst High Intensity Objects (%) [12]: 30%
Population Membrane Permeable-Phenotype (%) [12]: 17%
Population Mitochondria Different-Phenotype (%) [12]: 88%
Population Mitotic Cells (%) [12]: 4%
Population Normal (%) [12]: 69%
Population Pyknosed Nuclei (%) [12]: 73%
Population Tubulin-Different-Phenotype (%) [12]: 94%
Total Cell Count [12]: 191
